Experimental data from ChEMBL document CHEMBL2093137, “WHO-TDR NTD Screening”.
Values after ≈ are worked out from the molar mass of the structure shown.

What was measured:
[1] = tested on: Trypanosoma brucei brucei; assay: WHO-TDR: Human African Trypanosomiasis (HAT); assay type: functional, organism-based; conditions: Squib-427
How it was run: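 Values are IC50 figures for antiparasitic potency. They come from a whole-organism screen of 10,000 diverse Life Chemicals compounds against bloodstream-form Trypanosoma brucei (Squib 427 strain).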

[2] = WHO-TDR: Cytotoxicity; assay type: toxicity, cell-based; conditions: human, MRC5 cells
[3] = tested on: Onchocerca ochengi; assay: (§1) WHO-TDR: Onchocerciasis; assay type: functional; design: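 at 12.5 µM on microfilariae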
How it was run: (§2)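 Following previously published standard procedures, with reference drugs as positive controls, a diverse Life Chemicals library was tested on whole Onchocerca ochengi or Onchocerca lienalis microfilariae. The library held 10,000 compounds filtered for drug-likeness and reactive groups. Activity is recorded both as percent inhibition and as IC50.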

[4] = tested on: Onchocerca ochengi; assay: as §1; assay type: functional; design: concentration or dose not given beside the values; how it was run: as §2; remark: listed apart in the source
[5] = tested on: Schistosoma mansoni; assay: WHO-TDR: Schistosomiasis; assay type: functional; design: concentration or dose not given beside the values
How it was run: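 Activity appears as percent inhibition and as IC50. The underlying screen tested a diverse library of 10,000 compounds, supplied by Life Chemicals, on whole larval and/or adult worms of the Puerto Rican strain of Schistosoma mansoni.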

[6] = tested on: Leishmania infantum; assay: WHO-TDR: Leishmaniasis; assay type: functional, organism-based, Mus musculus; conditions: Macrophage
How it was run: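 Values are IC50 figures for antiparasitic potency. They come from a whole-organism screen of a 10,000-compound diverse Life Chemicals library against Leishmania infantum MHOM/MA(BE)/67 amastigotes inside murine peritoneal macrophage host cells.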

[7] = tested on: Trypanosoma cruzi; assay: WHO-TDR: Chagas disease; assay type: functional, organism-based, Homo sapiens; conditions: MRC5
How it was run: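 Whole-organism screen of a 10,000-compound diverse library from Life Chemicals, filtered for drug-likeness and reactive groups, against intracellular amastigotes of Trypanosoma cruzi Tulahuen CL2 beta-galactosidase strain grown in MRC-5SV2 human lung fibroblast host cells. The assay followed previously published standard procedures, with a reference drug as positive control. Antiparasitic potency is reported as IC50.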

[8] = tested on: Plasmodium falciparum K1; assay: WHO-TDR: Malaria; assay type: functional, organism-based, Homo sapiens; conditions: Erythrocyte
How it was run: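 Values are IC50 figures for antiplasmodial potency. They come from a whole-organism screen of 10,000 diverse Life Chemicals compounds against Plasmodium falciparum K1 growing inside human red blood cells, run by previously published standard procedures.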

Row | SMILES | IC50 [1] [µg/mL] | IC50 [2] [µg/mL] | % Inhibition [3] [%] | % Inhibition [4] [%] | % Inhibition [5] [%] | IC50 [6] [µg/mL] | IC50 [7] [µg/mL] | IC50 [8] [µg/mL]
1 | COc1ccc(S(=O)(=O)CC(=O)Nc2sc(-c3ccccc3)cc2C(N)=O)cc1 | 4.28 (≈ 9.95 µM) | > 12.9 | 0 | 100 | 0 | > 12.9 | > 12.9 | 6.93 (≈ 16.1 µM)
2 | COc1ccc(Cl)cc1S(=O)(=O)Nc1ccc2c(c1)CCC(=O)N2CCC(C)C | 10.2 (≈ 23.4 µM) | > 13.1 | 0 | 100 | 0 | > 13.1 | > 13.1 | > 13.1
3 | O=C(Nc1nc(-c2ccncc2)cs1)C1CCCN(S(=O)(=O)c2cccs2)C1 (stereo not drawn) | 4.33 (≈ 9.95 µM) | 9.25 (≈ 21.3 µM) | 0 | 50 | 0 | > 13 | 0.534 (≈ 1.23 µM) | > 13
4 | Cc1ccc2nc(-c3ccc(NC(=O)CC4CSc5nc(C)cc(=O)n54)cc3)sc2c1 (stereo not drawn) | > 13.5 | > 13.5 | 0 | 100 | 0 | > 13.5 | > 13.5 | 3.38 (≈ 7.54 µM)
5 | CC1CCN(C(C)CNC(=O)Nc2ccccc2C(F)(F)F)CC1 (stereo not drawn) | 0.333 (≈ 0.971 µM) | 7.77 (≈ 22.6 µM) | 0 | 0 | 0 | > 10.3 | 3.39 (≈ 9.87 µM) | 2.22 (≈ 6.46 µM)
6 | CCN(CC)CCN(C(=O)Cc1ccc2c(c1)OCO2)c1nc2c(C)cc(C)cc2s1 | 0.452 (≈ 1.03 µM) | 11.2 (≈ 25.4 µM) | 0 | 0 | 0 | 7.4 (≈ 16.8 µM) | 4.58 (≈ 10.4 µM) | 4.32 (≈ 9.83 µM)
7 | CSCc1csc(NC(=O)Cc2ccc(Cl)cc2)n1 | 3 (≈ 9.6 µM) | 3.7 (≈ 11.8 µM) | 75 | 100 | 0 | > 9.38 | 2.47 (≈ 7.91 µM) | 5.98 (≈ 19.1 µM)
8 | Cc1nnc(NC(=O)COc2cccc3ccc(N4CCCC(C)C4)nc23)s1 (stereo not drawn) | > 11.9 | > 11.9 | 0 | 50 | 0 | 6.18 (≈ 15.5 µM) | 0.407 (≈ 1.02 µM) | > 11.9
9 | O=C(NC1CCCC1)c1csc(NC(=O)c2cccs2)n1 | > 9.64 | > 9.64 | 0 | 100 | 0 | > 9.64 | > 9.64 | > 9.64
10 | O=C(COc1ccc(Cl)cc1Cl)Nc1onc2c1CCC2 | 0.334 (≈ 1.02 µM) | > 9.81 | 0 | 0 | 0 | > 9.81 | > 9.81 | > 9.81
11 | COc1ccc(CCNC(=O)Cc2csc(SCc3ccc(C)cc3)n2)cc1OC | > 13.3 | > 13.3 | 0 | 100 | 0 | > 13.3 | 4.01 (≈ 9.07 µM) | > 13.3
12 | Cc1cc(=O)[nH]c(-n2nc(C)cc2NC(=O)C2c3ccccc3Oc3ccccc32)n1 | 0.876 (≈ 2.12 µM) | 0.504 (≈ 1.22 µM) | 0 | 0 | 50 | 4.01 (≈ 9.71 µM) | < 0.124 | 0.657 (≈ 1.59 µM)
13 | O=C(Cn1c(=O)n(Cc2cccnc2)c(=O)c2ncccc21)c1ccc2c(c1)CCCC2 | 4.14 (≈ 9.71 µM) | > 12.8 | 0 | 100 | 0 | > 12.8 | 3.81 (≈ 8.93 µM) | 2.96 (≈ 6.93 µM)
14 | CC1CCN(C(C)CNC(=O)Nc2ccc(F)cc2)CC1 (stereo not drawn) | 0.303 (≈ 1.03 µM) | > 8.8 | 0 | 0 | 0 | > 8.8 | > 8.8 | 3.19 (≈ 10.9 µM)
15 | Cc1cc(=O)[nH]c(-n2nc(C)cc2NC(=O)c2ccc(S(=O)(=O)N3CCCCC3)cc2)n1 | 0.449 (≈ 0.983 µM) | 0.445 (≈ 0.975 µM) | 0 | 0 | 25 | 4.43 (≈ 9.71 µM) | 0.418 (≈ 0.915 µM) | 0.137 (≈ 0.3 µM)
16 | CCCc1cc(=O)[nH]c(-n2nc(C)cc2NC(=O)C23CC4CC(CC(C4)C2)C3)n1 | < 0.119 | < 0.119 | 75 | 100 | 100 | 3.84 (≈ 9.71 µM) | < 0.119 | 0.119 (≈ 0.3 µM)
17 | O=C(Nc1onc2c1CCC2)c1cccc(F)c1 | 2.42 (≈ 9.83 µM) | 4.88 (≈ 19.8 µM) | 0 | 100 | 0 | > 7.39 | 2.12 (≈ 8.63 µM) | > 7.39
18 | COc1ccc(N2CCN(C(=O)c3csc(NC(=O)c4ccccc4)n3)CC2)cc1 | > 12.7 | > 12.7 | 0 | 100 | 0 | 6.56 (≈ 15.5 µM) | > 12.7 | > 12.7
19 | O=C(Nc1nnc(-c2ccno2)o1)c1nc2ccccc2s1 | > 9.4 | > 9.4 | 0 | 100 | 0 | > 9.4 | > 9.4 | 6.88 (≈ 22 µM)
20 | O=C(Cc1cccc2ccccc12)Nc1onc2c1CCC2 | 0.253 (≈ 0.865 µM) | 2.87 (≈ 9.83 µM) | 0 | 0 | 0 | > 8.77 | 0.498 (≈ 1.7 µM) | 1.69 (≈ 5.79 µM)
21 | Cc1cc(C(=O)N(CCCN(C)C)c2nc3c(C)ccc(Cl)c3s2)no1 | 0.378 (≈ 0.962 µM) | 5.07 (≈ 12.9 µM) | 0 | 100 | 0 | 4.17 (≈ 10.6 µM) | 4.14 (≈ 10.5 µM) | 3.3 (≈ 8.41 µM)
22 | CCOc1ccc(N2CC(CNS(=O)(=O)c3c(C)cc(C)cc3C)CC2=O)cc1 (stereo not drawn) | > 12.5 | > 12.5 | 0 | 100 | 0 | > 12.5 | > 12.5 | > 12.5
23 | Cc1cccc(NC(=O)Cn2nc(C(C)C)c3cnn(-c4ccccc4C)c3c2=O)c1 | > 12.5 | > 12.5 | 0 | 100 | 0 | > 12.5 | > 12.5 | > 12.5
24 | CCCc1cc(=O)[nH]c(-n2nc(C)cc2NC(=O)C2CC(=O)N(c3ccc(C)c(C)c3)C2)n1 (stereo not drawn) | 3.99 (≈ 8.9 µM) | 4.51 (≈ 10 µM) | 0 | 50 | 0 | 4.36 (≈ 9.71 µM) | 1.28 (≈ 2.86 µM) | > 13.5
25 | CSc1nc(NC(C)C)c2cnn(CCNC(=O)C34CC5CC(CC(C5)C3)C4)c2n1 | 4.07 (≈ 9.49 µM) | > 12.9 | 0 | 100 | 0 | > 12.9 | 4.17 (≈ 9.73 µM) | > 12.9
26 | Cc1cc(=O)[nH]c(-n2nc(C)cc2NC(=O)/C=C/c2ccc3c(c2)OCO3)n1 | 3.56 (≈ 9.37 µM) | 3.73 (≈ 9.85 µM) | 0 | 0 | 0 | 3.6 (≈ 9.49 µM) | 0.801 (≈ 2.11 µM) | 4.74 (≈ 12.5 µM)
